Where two headings read alike, the source gives them in different places.
Key:
[1] = test system: HSC1-EF1α-EGFP-Puromycin retrovirus in J1 mES cells; test: Reactivation of silent EGFP retrovirus vector, flow cytometry; format: cell-based, mouse
[2] = test system: histone marks in MDA-MB-231 cells; test: Quantitative MS analysis of histone modifications; format: cell-based, human; conditions: 1 μM for 48 h
How it was run: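 MDA-MB-231 cells were treated at 1 µM for 48 h. Histones were acid-extracted, derivatized with propionic anhydride and digested with trypsin. Mock and treated samples carried D0 or D5 propionyl labels. Peptides were analysed by LC-MS/MS on an Orbitrap, with all data manually verified.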

J1 mES cells = test: SSEA1 pluripotency marker immunostaining, flow cytometry; format: cell-based, mouse; conditions: day 10; 2 μM
[3] = test system: H3K9me2 levels in J1 mES cells; test: Cellular potency; format: cell-based; conditions: Mus musculus, 48 h, read-out: IC50 cellular potency
[4] = test system: H3K9me2 mark in bulk histones in several cell lines; conditions: cited from earlier work
MDA-MB-231 cells = test: MTT assay, MDA-MB-231; format: cell-based, human
[5] = test system: retrovirus long terminal repeat and MAGEA2 promoter in mES cells; test: Bisulfite sequencing DNA methylation in mES cells; format: cell-based, mouse; conditions: after 10 d of treatment
How it was run: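 J1 mouse ES cells were grown on 0.1% gelatin in DMEM with 15% ES-qualified FBS, 4 mM L-glutamine, 0.1 mM nonessential amino acids, 1 mM pyruvate, 0.55 mM 2-mercaptoethanol and LIF. They carried a silenced HSC1 retroviral EGFP-puromycin reporter driven by the EF1a promoter.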

[6] = test system: H3K9me2 levels in MDA-MB-231 cells; test: H3K9me2 in-cell western, MDA-MB-231; format: cell-based, human; conditions: read-out: IC50 for reduction of H3K9me2 levels; MDA-MB-231 cells, 48 h exposure, in-cell western
SETD7 = target: T1, SETD7 (Homo sapiens, UniProt Q8WTS6); test: SAHH-coupled assay, SETD7; format: biochemical; conditions: SAHH-coupled assay
T1 sequence (Q8WTS6 1-366): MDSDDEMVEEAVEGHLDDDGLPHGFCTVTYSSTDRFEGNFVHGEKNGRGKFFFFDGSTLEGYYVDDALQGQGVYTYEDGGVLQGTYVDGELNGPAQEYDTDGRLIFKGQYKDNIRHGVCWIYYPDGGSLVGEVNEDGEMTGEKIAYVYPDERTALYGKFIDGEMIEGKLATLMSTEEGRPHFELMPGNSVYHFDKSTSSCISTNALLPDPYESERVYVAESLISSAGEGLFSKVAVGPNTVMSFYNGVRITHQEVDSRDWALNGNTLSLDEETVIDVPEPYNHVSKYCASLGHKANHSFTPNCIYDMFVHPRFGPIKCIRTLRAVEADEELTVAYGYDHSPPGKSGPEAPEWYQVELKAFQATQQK
How it was run: (§1)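 A fluorescence-based coupled assay used S-adenosyl-L-homocysteine hydrolase to follow conversion of cofactor SAM to SAH by the methyltransferase. IC50 values are the average of at least two separate experiments.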

PRMT3 = PRMT3 (Homo sapiens, UniProt O60678); test: SAHH-coupled assay, PRMT3; format: biochemical; conditions: SAHH-coupled assay
How it was run: as §1

G9a = target: T2, G9a (Homo sapiens, UniProt Q96KQ7); test: SAHH-coupled assay, G9a; format: biochemical
T2 sequence (Q96KQ7 1-1210): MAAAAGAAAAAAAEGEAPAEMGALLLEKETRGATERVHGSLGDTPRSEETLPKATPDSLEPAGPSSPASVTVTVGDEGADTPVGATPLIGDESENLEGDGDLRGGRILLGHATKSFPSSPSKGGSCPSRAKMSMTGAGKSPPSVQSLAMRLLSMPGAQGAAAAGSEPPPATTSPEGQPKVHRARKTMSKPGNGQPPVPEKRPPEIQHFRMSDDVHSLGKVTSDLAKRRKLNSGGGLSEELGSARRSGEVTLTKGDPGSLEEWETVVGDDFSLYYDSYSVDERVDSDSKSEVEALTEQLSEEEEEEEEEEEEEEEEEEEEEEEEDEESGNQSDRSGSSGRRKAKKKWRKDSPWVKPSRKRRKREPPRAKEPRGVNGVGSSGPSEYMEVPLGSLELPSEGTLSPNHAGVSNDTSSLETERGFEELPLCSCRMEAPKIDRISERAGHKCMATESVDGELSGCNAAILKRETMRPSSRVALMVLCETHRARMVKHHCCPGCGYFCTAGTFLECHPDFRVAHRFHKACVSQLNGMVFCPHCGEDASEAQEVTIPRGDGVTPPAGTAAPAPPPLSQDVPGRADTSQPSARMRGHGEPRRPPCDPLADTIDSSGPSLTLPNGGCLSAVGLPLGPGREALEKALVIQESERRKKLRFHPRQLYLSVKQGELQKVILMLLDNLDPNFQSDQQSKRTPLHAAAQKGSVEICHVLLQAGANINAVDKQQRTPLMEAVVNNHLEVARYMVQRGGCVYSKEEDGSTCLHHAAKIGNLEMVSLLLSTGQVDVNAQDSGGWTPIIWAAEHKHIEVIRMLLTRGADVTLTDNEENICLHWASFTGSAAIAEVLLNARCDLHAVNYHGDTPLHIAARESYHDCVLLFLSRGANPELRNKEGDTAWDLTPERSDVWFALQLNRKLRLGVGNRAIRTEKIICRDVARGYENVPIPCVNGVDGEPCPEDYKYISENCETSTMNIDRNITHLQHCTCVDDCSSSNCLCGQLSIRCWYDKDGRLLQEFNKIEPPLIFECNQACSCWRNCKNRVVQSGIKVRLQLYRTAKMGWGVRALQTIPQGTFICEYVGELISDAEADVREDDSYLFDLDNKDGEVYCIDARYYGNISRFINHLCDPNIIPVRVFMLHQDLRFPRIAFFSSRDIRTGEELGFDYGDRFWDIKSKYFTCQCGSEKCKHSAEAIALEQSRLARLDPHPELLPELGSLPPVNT

SUV39H2 = SUV39H2 (Homo sapiens, UniProt Q9H5I1); test: SAHH-coupled assay, SUV39H2; format: biochemical; conditions: SAHH-coupled assay
How it was run: as §1

GLP = GLP (Homo sapiens, UniProt Q9H9B1); test: SAHH-coupled assay, GLP; format: biochemical
panel of 24 kinases = test: Kinase selectivity panel; format: biochemical
SETD8 = target: T3, SETD8 (Homo sapiens, UniProt Q9NQR1); test: SAHH-coupled assay, SETD8; format: biochemical; conditions: SAHH-coupled assay
T3 sequence (Q9NQR1 1-393): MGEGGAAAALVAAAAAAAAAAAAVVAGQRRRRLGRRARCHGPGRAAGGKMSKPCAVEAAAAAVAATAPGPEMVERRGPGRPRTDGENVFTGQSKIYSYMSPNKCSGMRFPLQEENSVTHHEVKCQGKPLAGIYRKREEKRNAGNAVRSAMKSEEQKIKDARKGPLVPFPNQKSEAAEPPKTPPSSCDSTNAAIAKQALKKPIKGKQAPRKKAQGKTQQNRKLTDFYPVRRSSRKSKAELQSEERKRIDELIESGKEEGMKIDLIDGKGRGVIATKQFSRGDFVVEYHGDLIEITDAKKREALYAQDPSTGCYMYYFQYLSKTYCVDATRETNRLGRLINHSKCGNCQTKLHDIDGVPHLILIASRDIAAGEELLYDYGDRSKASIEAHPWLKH
How it was run: as §1

cellular assays = test: Cellular assays, comparison with BIX01294; format: cell-based; conditions: Supplementary Fig. 1

Sequence of PRMT3 (O60678 whole entry, species assumed): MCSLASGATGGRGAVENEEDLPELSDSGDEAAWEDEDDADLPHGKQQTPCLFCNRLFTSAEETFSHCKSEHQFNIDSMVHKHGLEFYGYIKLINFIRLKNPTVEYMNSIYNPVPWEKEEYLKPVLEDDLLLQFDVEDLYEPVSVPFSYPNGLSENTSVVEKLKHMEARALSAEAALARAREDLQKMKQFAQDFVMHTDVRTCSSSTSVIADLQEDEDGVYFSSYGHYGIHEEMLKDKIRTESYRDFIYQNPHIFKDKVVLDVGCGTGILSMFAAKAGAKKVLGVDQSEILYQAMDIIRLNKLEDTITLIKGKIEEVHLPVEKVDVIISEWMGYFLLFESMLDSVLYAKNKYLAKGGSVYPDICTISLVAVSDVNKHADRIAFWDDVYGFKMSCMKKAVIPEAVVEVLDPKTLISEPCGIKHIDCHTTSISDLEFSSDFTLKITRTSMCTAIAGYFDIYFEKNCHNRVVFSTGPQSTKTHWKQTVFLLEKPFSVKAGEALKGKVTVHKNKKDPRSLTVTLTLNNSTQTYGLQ
Sequence of SUV39H2 (Q9H5I1 whole entry, species assumed): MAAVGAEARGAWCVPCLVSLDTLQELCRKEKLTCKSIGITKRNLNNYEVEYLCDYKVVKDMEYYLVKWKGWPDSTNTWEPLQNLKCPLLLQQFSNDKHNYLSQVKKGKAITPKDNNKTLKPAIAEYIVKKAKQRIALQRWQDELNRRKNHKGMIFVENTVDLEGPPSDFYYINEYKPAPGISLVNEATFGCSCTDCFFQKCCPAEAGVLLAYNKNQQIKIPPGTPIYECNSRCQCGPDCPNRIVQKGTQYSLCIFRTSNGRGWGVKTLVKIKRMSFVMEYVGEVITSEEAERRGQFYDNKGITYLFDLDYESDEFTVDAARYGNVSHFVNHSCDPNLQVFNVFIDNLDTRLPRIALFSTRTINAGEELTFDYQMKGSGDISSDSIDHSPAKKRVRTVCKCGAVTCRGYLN
Sequence of GLP (Q9H9B1 whole entry): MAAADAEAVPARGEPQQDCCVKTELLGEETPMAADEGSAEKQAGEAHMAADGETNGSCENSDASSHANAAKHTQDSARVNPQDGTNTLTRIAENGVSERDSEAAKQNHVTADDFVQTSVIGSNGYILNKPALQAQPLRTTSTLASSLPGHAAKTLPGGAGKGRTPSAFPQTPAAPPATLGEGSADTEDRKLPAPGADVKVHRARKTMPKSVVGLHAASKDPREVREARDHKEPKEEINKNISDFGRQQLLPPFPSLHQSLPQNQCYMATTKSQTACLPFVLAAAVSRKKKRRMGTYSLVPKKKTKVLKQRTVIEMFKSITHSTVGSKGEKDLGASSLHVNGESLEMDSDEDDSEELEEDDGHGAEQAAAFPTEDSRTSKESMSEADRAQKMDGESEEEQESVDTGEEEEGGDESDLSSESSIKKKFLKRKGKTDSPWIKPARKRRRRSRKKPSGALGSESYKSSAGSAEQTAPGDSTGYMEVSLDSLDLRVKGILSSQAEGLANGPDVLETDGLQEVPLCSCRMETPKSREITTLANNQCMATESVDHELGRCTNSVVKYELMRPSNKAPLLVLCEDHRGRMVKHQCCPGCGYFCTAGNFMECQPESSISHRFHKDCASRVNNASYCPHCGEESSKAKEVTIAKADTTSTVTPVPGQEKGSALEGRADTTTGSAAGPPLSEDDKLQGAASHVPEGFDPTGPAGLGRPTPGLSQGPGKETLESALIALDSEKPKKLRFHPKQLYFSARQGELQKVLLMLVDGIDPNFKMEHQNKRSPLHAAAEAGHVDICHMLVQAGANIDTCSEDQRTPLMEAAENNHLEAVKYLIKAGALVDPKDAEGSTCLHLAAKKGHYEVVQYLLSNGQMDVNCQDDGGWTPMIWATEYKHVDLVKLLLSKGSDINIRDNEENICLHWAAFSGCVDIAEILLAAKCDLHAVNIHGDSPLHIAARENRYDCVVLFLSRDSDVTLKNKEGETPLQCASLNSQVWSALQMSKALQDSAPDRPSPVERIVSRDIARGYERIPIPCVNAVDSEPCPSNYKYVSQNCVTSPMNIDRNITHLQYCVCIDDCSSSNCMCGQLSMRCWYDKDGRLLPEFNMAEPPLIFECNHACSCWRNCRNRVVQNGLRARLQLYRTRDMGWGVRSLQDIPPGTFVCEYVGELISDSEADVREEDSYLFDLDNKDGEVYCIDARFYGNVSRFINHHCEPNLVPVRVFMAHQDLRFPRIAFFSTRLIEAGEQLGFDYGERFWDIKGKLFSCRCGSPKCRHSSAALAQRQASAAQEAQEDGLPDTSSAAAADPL

In the case of `COc1cc2nc(N3CCCN(C)CC3)nc(NC3CCN(Cc4ccccc4)CC3)c2cc1OC` [BIX01294, reference compound], the “EGFP+ cells” value ([1]; day 10, 2 μM, untreated 36%) is reported as 53%, the “state of treated cells” value ([1]; day 12, 2 μM) is reported as “arrested or died” and the “levels of H3K9me2 by quantitative MS” value [2] is reported as “to a lesser extent than UNC0638 did”. For the same molecule, the “levels of H3K9me3 by quantitative MS” value [2] was “remained constant”, the SSEA1 positive cells (J1 mES cells) was 65% and the IC50 [3] was 2.04 µM. For the same molecule, the “abundance of H3K9me2 mark in bulk histones” value ([4]; at 4.1 μM, several cell lines) was “reduced”, the “concentration toxic to cells” value [4] was “higher than 4.1 μM” and the EC50 (MDA-MB-231 cells; Homo sapiens, MDA-MB-231, read-out: EC50 cellular toxicity (MTT)) was 2.7 µM.
For `COc1cc2c(N(C)C3CCN(C(C)C)CC3)nc(C3CCCCC3)nc2cc1OCCCN1CCCC1` [UNC0737], the “DNA methylation of retrovirus LTR and MAGEA2 promoter” value [5] was “hypermethylated”, the IC50 [6] was over 5 µM and the “reactivation of EGFP expression” value ([1]; 500 nM, above the 36% EGFP+ cells of untreated sample) was “did not reactivate EGFP expression”. The IC50 (SETD7) was “inactive”, the IC50 (PRMT3) was “inactive” and the “fold less potent than UNC0638” value (G9a; G9a and GLP biochemical assays) was over 300 fold. The IC50 (G9a; SAHH-coupled assay) was 5 µM, the IC50 (SUV39H2) was “inactive” and the IC50 (GLP) was over 10 µM. The EC50 (MDA-MB-231 cells; read-out: EC50 cellular toxicity (MTT), MDA-MB-231 cells (n = 3)) was 8.7 µM, the “activity against panel of 24 kinases” value (panel of 24 kinases) was “inactive” and the IC50 (SETD8) was “inactive”.
For `COc1cc2c(NC3CCN(C)CC3)nc(N3CCCN(C)CC3)nc2cc1OCCOCCN(C)C` [UNC0321], the “potency in cellular assays relative to BIX01294” value (cellular assays) was “less potent than BIX01294”.
